Converted amounts (≈) assume the structure as drawn. The source made the active and inactive calls. The calls are words filed in the database; no cut-off is given here.
Assays:
Drechslera = test: Antimicrobial activity against Drechslera sorokiniana at 27 to 28 degC after 48 hrs in dark; format: functional
In short: (§1)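 MIC by microtiter bioassay scoring inhibition of spore germination or cell growth. Compounds in MeOH were dried in the wells, then 100 µL of spore or cell suspension (10^4 spores/mL or cells/mL) in appropriate medium was added. The top concentration tested was 230 to 590 µM. Controls were untreated suspension and sterile medium. Growth was scored visually on a 0–3 scale. Run in triplicate, repeated once.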

[1] = test system: Pectobacterium carotovorum; test: Antimicrobial activity against Erwinia carotovora at 27 to 28 degC after 24 hrs in dark; format: functional; in short: as §1
Fusarium culmorum = test: Antimicrobial activity against Fusarium culmorum at 27 to 28 degC after 72 hrs in dark; format: functional; in short: as §1
Staphylococcus aureus = test: Antimicrobial activity against Staphylococcus aureus at 37 degC after 24 hrs in dark; format: functional; in short: as §1
[2] = test system: Pseudomonas savastanoi pv. savastanoi; test: Antimicrobial activity against Pseudomonas savastanoi pv. savastanoi up to 590 uM at 27 to 28 degC after 24 hrs in dark; format: functional, organism-based; in short: as §1
Aspergillus fumigatus = test: Antimicrobial activity against Aspergillus fumigatus up to 590 uM at 27 to 28 degC after 96 hrs in dark; format: functional, organism-based; in short: as §1
Candida albicans = test: Antimicrobial activity against Candida albicans up to 590 uM at 37 degC after 24 hrs in dark; format: functional, organism-based; in short: as §1

Row | Compound | MIC (Drechslera) [µM] | MIC [1] [µM] | MIC (Fusarium culmorum) [µM] | MIC (Staphylococcus aureus) [µM] | Activity [2] | Activity (Aspergillus fumigatus) | Activity (Candida albicans)
1 | COC[C@@H]1NC(=O)[C@@H]2C[C@@H](O)C=NN2C(=O)[C@H](C(C)(C)C)OC(=O)[C@@H](C2(C)CC2)NC(=O)[C@@H]2C[C@@]3(O)c4ccc(Cl)c(Cl)c4N[C@H]3N2C(=O)[C@@H]([C@H](O)CC(=O)O)NC1=O [KUTZNERIDE 6] | > 400 | > 230 | > 230 | > 230 | – | – | –
2 | COC[C@@H]1NC(=O)[C@@H]2C[C@@H](Cl)CNN2C(=O)[C@H](C(C)(C)C)OC(=O)[C@@H](C2(C)CC2)NC(=O)[C@@H]2C[C@@]3(O)c4ccc(Cl)c(Cl)c4N[C@H]3N2C(=O)[C@@H]([C@@H](O)CC(=O)O)NC1=O [KUTZNERIDE 2] | 110 (≈ 97.8 µg/mL) | 6 (≈ 5.34 µg/mL) | 70 (≈ 62.2 µg/mL) | 6 (≈ 5.34 µg/mL) | inactive | inactive | inactive
3 | COC[C@@H]1NC(=O)[C@@H]2CCC=NN2C(=O)[C@H](C(C)(C)C)OC(=O)[C@@H](C2(C)CC2)NC(=O)[C@@H]2C[C@@]3(O)c4ccc(Cl)c(Cl)c4N[C@H]3N2C(=O)[C@@H]([C@H](O)CC(=O)O)NC1=O [KUTZNERIDE 4] | > 590 | 120 (≈ 102 µg/mL) | > 590 | 140 (≈ 119 µg/mL) | inactive | inactive | inactive
4 | COC[C@@H]1NC(=O)[C@@H]2CCC=NN2C(=O)[C@H](C(C)(C)C)OC(=O)[C@@H](C2(C)CC2)NC(=O)[C@@H]2C[C@@]3(O)c4ccc(Cl)c(Cl)c4N[C@H]3N2C(=O)[C@@H]([C@@H](O)CC(=O)O)NC1=O [KUTZNERIDE 9] | > 230 | 230 (≈ 196 µg/mL) | > 230 | 60 (≈ 51.2 µg/mL) | – | – | –
5 | COC[C@@H]1NC(=O)[C@@H]2CCCNN2C(=O)[C@H](C(C)C)OC(=O)[C@@H](C2(C)CC2)NC(=O)[C@@H]2C[C@@]3(O)c4ccc(Cl)c(Cl)c4N[C@H]3N2C(=O)[C@@H]([C@H](O)CC(=O)O)NC1=O [KUTZNERIDE 5] | > 240 | 120 (≈ 101 µg/mL) | > 240 | 120 (≈ 101 µg/mL) | – | – | –
6 | COC[C@@H]1NC(=O)[C@@H]2CCCNN2C(=O)[C@H](C(C)(C)C)OC(=O)[C@@H](C2(C)CC2)NC(=O)[C@@H]2C[C@@]3(O)c4ccc(Cl)c(Cl)c4N[C@H]3N2C(=O)[C@@H]([C@H](O)CC(=O)O)NC1=O [KUTZNERIDE 3] | 260 (≈ 222 µg/mL) | 12 (≈ 10.3 µg/mL) | 260 (≈ 222 µg/mL) | 9 (≈ 7.69 µg/mL) | inactive | inactive | inactive
7 | COC[C@@H]1NC(=O)[C@@H]2CCCNN2C(=O)[C@H](C(C)C)OC(=O)[C@@H](C2(C)CC2)NC(=O)[C@@H]2C[C@@]3(O)c4ccc(Cl)c(Cl)c4N[C@H]3N2C(=O)[C@@H]([C@@H](O)CC(=O)O)NC1=O [KUTZNERIDE 7] | > 420 | 180 (≈ 151 µg/mL) | > 420 | 120 (≈ 101 µg/mL) | – | – | –
8 | COC[C@@H]1NC(=O)[C@@H]2C[C@@H](Cl)CNN2C(=O)[C@H](C(C)(C)C)OC(=O)[C@@H](C2(C)CC2)NC(=O)[C@@H]2C[C@@]3(O)c4ccc(Cl)c(Cl)c4N[C@H]3N2C(=O)[C@@H]([C@H](O)CC(=O)O)NC1=O [KUTZNERIDE 8] | 230 (≈ 205 µg/mL) | 6 (≈ 5.34 µg/mL) | 110 (≈ 97.8 µg/mL) | 6 (≈ 5.34 µg/mL) | – | – | –
9 | C[C@@H]1[C@H](O)[C@@H](C)/C=C/C=C/C=C/C=C/C=C/C=C/C=C/[C@H](O[C@@H]2O[C@H](C)[C@@H](O)[C@H](N)[C@@H]2O)C[C@@H]2O[C@](O)(C[C@@H](O)C[C@@H](O)[C@H](O)CC[C@@H](O)C[C@@H](O)CC(=O)O[C@H]1C)C[C@H](O)[C@H]2C(=O)O [AMPHOTERICIN B] | 4 (≈ 3.7 µg/mL) | – | 40 (≈ 37 µg/mL) | – | – | – | –
10 | CN[C@@H]1[C@H](O[C@H]2[C@H](O[C@H]3[C@H](O)[C@@H](O)[C@H](N=C(N)N)[C@@H](O)[C@@H]3N=C(N)N)O[C@@H](C)[C@]2(O)C=O)O[C@@H](CO)[C@H](O)[C@H]1O [STREPTOMYCIN] | – | – | – | 17 (≈ 9.89 µg/mL) | – | – | –
11 | COC[C@@H]1NC(=O)[C@@H]2CCCNN2C(=O)[C@H](C(C)(C)C)OC(=O)[C@@H](C2(C)CC2)NC(=O)[C@@H]2C[C@@]3(O)c4ccc(Cl)c(Cl)c4N[C@H]3N2C(=O)[C@@H]([C@@H](O)CC(=O)O)NC1=O [KUTZNERIDE 1] | 230 (≈ 197 µg/mL) | 60 (≈ 51.3 µg/mL) | 210 (≈ 179 µg/mL) | 12 (≈ 10.3 µg/mL) | inactive | inactive | inactive

From ChEMBL document CHEMBL1158134, “Low-abundance kutznerides from Kutzneria sp. 744” (2006)
